Results: ChEMBL document CHEMBL4680121, “Development of (4-methoxyphenyl)-1H-tetrazol-5-amine regioisomers as a new class of selective antitubercular agents” (Eur J Med Chem, 2020)
pIC50: −log10 of the molar value.

Experiments:
[1] = test system: Mycobacterium tuberculosis; assay: Antitubercular activity against Mycobacterium tuberculosis Spec.192 assessed as inhibition of microbial growth by classical test tube method; assay type: functional
In short: (§1)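 Classical test-tube serial dilution in Youmans' modified Proskauer–Beck liquid medium with 10% bovine serum. Inoculum came from 14-day-old cultures. Compounds were given as DMSO solutions (stock 10 mg/ml), diluted geometrically in medium to 3.1–100 µg/ml, and incubated at 37 °C. MIC is the minimum concentration inhibiting growth relative to a no-compound control.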

[2] = test system: Mycobacterium tuberculosis; assay: Antitubercular activity against Mycobacterium tuberculosis H37Rv ATCC 25618 assessed as inhibition of microbial growth incubated for 1 week by MABA method; assay type: functional; conditions: H37Rv ATCC 25618, 168 h, time 1 weeks
In short: (§2)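 Microplate Alamar Blue assay in Middlebrook 7H9 broth with 10% OADC. Inoculum from fresh LJ culture was adjusted to McFarland 1 and diluted 1:20. DMSO stocks were two-fold serially diluted to final 0.125–512 µg/ml, with growth and sterile controls. Plates ran 1 week at 37 °C, then Alamar blue was added for 24 h. MIC is the lowest concentration preventing the blue-to-pink change.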

[3] = test system: Mycobacterium tuberculosis; assay: Antitubercular activity against Mycobacterium tuberculosis Spec.192 assessed as inhibition of microbial growth incubated for 1 week by MABA method; assay type: functional; conditions: Mycobacterium tuberculosis, 192, 168 h; time 1 weeks; in short: as §2
[4] = test system: Mycobacterium tuberculosis; assay: Antitubercular activity against Mycobacterium tuberculosis H37Rv ATCC 25618 assessed as inhibition of microbial growth by classical test tube method; assay type: functional; in short: as §1
Proteus vulgaris = assay: Antibacterial activity against Proteus vulgaris NCTC 4635 assessed as bacterial growth inhibition measured after 18 hrs by two-fold serial microdilution method; assay type: functional
In short: (§3)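 Two-fold serial broth microdilution in MH II medium following modified CLSI procedures. Compounds were dissolved in DMSO and diluted in medium to at most 1% solvent, tested from 0.03125 to 512 μg/ml. Final inoculum 10^6 CFU/ml. MIC was taken as the lowest concentration with no visible growth after 18 h at 35 °C.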

[5] = test system: Staphylococcus epidermidis; assay: Antibacterial activity against Staphylococcus epidermidis ATCC 12228 assessed as bacterial growth inhibition measured after 18 hrs by two-fold serial microdilution method; assay type: functional; in short: as §3
Pseudomonas aeruginosa [6] = assay: Antibacterial activity against Pseudomonas aeruginosa PAO1 assessed as bacterial growth inhibition measured after 18 hrs by two-fold serial microdilution method; assay type: functional; in short: as §3
Staphylococcus aureus [7] = assay: Antibacterial activity against Staphylococcus aureus ATCC 6538 assessed as bacterial growth inhibition measured after 18 hrs by two-fold serial microdilution method; assay type: functional; in short: as §3
Staphylococcus aureus [8] = assay: Antibacterial activity against Staphylococcus aureus NCTC 4163 assessed as bacterial growth inhibition measured after 18 hrs by two-fold serial microdilution method; assay type: functional; in short: as §3
[9] = test system: Staphylococcus epidermidis; assay: Antibacterial activity against Staphylococcus epidermidis ATCC 35984/RP62A assessed as bacterial growth inhibition measured after 18 hrs by two-fold serial microdilution method; assay type: functional; in short: as §3
Pseudomonas aeruginosa [10] = assay: Antibacterial activity against Pseudomonas aeruginosa NCTC 6749 assessed as bacterial growth inhibition measured after 18 hrs by two-fold serial microdilution method; assay type: functional; in short: as §3
Klebsiella pneumoniae = assay: Antibacterial activity against Klebsiella pneumoniae ATCC 10031 assessed as bacterial growth inhibition measured after 18 hrs by two-fold serial microdilution method; assay type: functional; in short: as §3
[11] = test system: Staphylococcus epidermidis; assay: Antibacterial activity against Staphylococcus epidermidis ATCC 1457 assessed as bacterial growth inhibition measured after 18 hrs by two-fold serial microdilution method; assay type: functional; in short: as §3
Escherichia coli = assay: Antibacterial activity against Escherichia coli ATCC 25922 assessed as bacterial growth inhibition measured after 18 hrs by two-fold serial microdilution method; assay type: functional; in short: as §3
HaCaT [12] = assay: Cytotoxicity against human HaCaT cells assessed as reduction in cell viability at 100 uM measured after 72 hrs by MTT assay; assay type: cell-based
In short: (§4)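 MTT viability assay on cells grown in DMEM with 10% heat-inactivated FBS, penicillin/streptomycin and 20 mM HEPES at 37 °C/5% CO2. Cells were seeded at 1×10^4 per well and allowed to adhere for 24 h, then the medium was refreshed. Compounds were added at 20–140 μM for 72 h at 37 °C, followed by MTT (0.5 mg/mL in serum-free medium) for 4 h. Untreated cells served as control. IC50 is the concentration giving 50% growth inhibition versus control.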

HaCaT [13] = assay: Cytotoxicity against human HaCaT cells assessed as reduction in cell viability measured after 72 hrs by MTT assay; assay type: cell-based; in short: as §4
[14] = test system: Mycobacterium scrofulaceum; assay: Potency index, ratio of isoniazid MIC to test compound MIC for antibacterial activity against Mycobacterium scrofulaceum assessed as inhibition of microbial growth incubated for 1 week by MABA method; assay type: functional; conditions: time 1 weeks
Mycobacterium kansasii = assay: Antibacterial activity against Mycobacterium kansasii assessed as inhibition of microbial growth incubated for 1 week by MABA method; assay type: functional; conditions: 168 h, time 1 weeks
In short: (§5)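 Microplate Alamar Blue assay using two-fold serial microdilution in Middlebrook 7H9 broth with 10% OADC, compounds 0.125–512 µg/ml from DMSO stocks. Inoculum came from fresh LJ culture, was adjusted to McFarland 1 and diluted 1:20. Plates were incubated 1 week at 37 °C, Alamar blue was added and plates were re-incubated 24 h. MIC was the lowest concentration preventing the blue-to-pink change. Each plate carried growth and sterile controls.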

Mycobacterium avium = assay: Antimycobacterial activity against Mycobacterium avium assessed as inhibition of microbial growth incubated for 1 week by MABA method; assay type: functional; conditions: 168 h, time 1 weeks; in short: as §2
[15] = test system: Mycobacterium scrofulaceum; assay: Antibacterial activity against Mycobacterium scrofulaceum assessed as inhibition of microbial growth incubated for 1 week by MABA method; assay type: functional; conditions: 168 h, time 1 weeks; in short: as §5
Mycobacterium xenopi = assay: Antibacterial activity against Mycobacterium xenopi assessed as inhibition of microbial growth incubated for 1 week by MABA method; assay type: functional; conditions: 168 h, time 1 weeks; in short: as §5
[16] = test system: Mycobacterium intracellulare; assay: Antimycobacterial activity against Mycobacterium intracellulare assessed as inhibition of microbial growth incubated for 1 week by MABA method; assay type: functional; conditions: 168 h, time 1 weeks; in short: as §5
V79 [17] = assay: Cytotoxicity against Chinese Hamster V79 cells assessed as reduction in cell viability at 100 uM measured after 72 hrs by MTT assay; assay type: cell-based, Cricetulus griseus; conditions: v79, 72 h; in short: as §4
V79 [18] = assay: Cytotoxicity against Chinese Hamster V79 cells assessed as reduction in cell viability measured after 72 hrs by MTT assay; assay type: cell-based; conditions: Cricetulus griseus, V79, 72 h; in short: as §4
[19] = test system: Mycolicibacterium fortuitum; assay: Antibacterial activity against Mycobacterium fortuitum assessed as inhibition of microbial growth incubated for 1 week by MABA method; assay type: functional; conditions: 168 h, time 1 weeks; in short: as §5

`CO[C@H]1/C=C/O[C@@]2(C)Oc3c(C)c(O)c4c(O)c(c(/C=N/N5CCN(C)CC5)c(O)c4c3C2=O)NC(=O)/C(C)=C\C=C\[C@H](C)[C@H](O)[C@@H](C)[C@@H](O)[C@@H](C)[C@H](OC(C)=O)[C@@H]1C` [RIFAMPIN] gave an MIC [1] of less than 3.1 µg/mL, an MIC [2] of 1 µg/mL and an MIC [3] of 1 µg/mL. For the same compound, the MIC [4] was less than 3.1 µg/mL.

`COc1ccc(NC(=S)Nc2ccccc2F)cc1` gave an MIC (Proteus vulgaris) greater than 256 µg/mL, an MIC [5] greater than 256 µg/mL and an MIC (Pseudomonas aeruginosa [6]) greater than 256 µg/mL. For the same compound, the MIC (Staphylococcus aureus [7]) was greater than 256 µg/mL, the MIC [1] was 50 µg/mL and the MIC (Staphylococcus aureus [8]) was greater than 256 µg/mL. For the same compound, the MIC [4] was 50 µg/mL, the MIC [9] was greater than 256 µg/mL and the MIC (Pseudomonas aeruginosa [10]) was greater than 256 µg/mL. It also gave an MIC (Klebsiella pneumoniae) greater than 256 µg/mL, an MIC [11] greater than 256 µg/mL and an MIC (Escherichia coli) greater than 256 µg/mL.

For `COc1ccc(NC(=S)Nc2ccc(Br)cc2)cc1`, the MIC (Proteus vulgaris) was greater than 256 µg/mL, the MIC [5] was greater than 256 µg/mL and the MIC (Pseudomonas aeruginosa [6]) was greater than 256 µg/mL. The MIC (Staphylococcus aureus [7]) was greater than 256 µg/mL, the MIC [1] was 25 µg/mL and the MIC (Staphylococcus aureus [8]) was greater than 256 µg/mL. For the same compound, the MIC [4] was 25 µg/mL, the MIC [9] was greater than 256 µg/mL and the MIC (Pseudomonas aeruginosa [10]) was greater than 256 µg/mL. It also gave an MIC (Klebsiella pneumoniae) greater than 256 µg/mL, an MIC [11] greater than 256 µg/mL and an MIC (Escherichia coli) greater than 256 µg/mL.

In the case of `COc1ccc(NC(=S)Nc2cccc(Br)c2)cc1`, the MIC (Proteus vulgaris) was greater than 256 µg/mL, the MIC [5] was greater than 256 µg/mL and the MIC (Pseudomonas aeruginosa [6]) was greater than 256 µg/mL. The MIC (Staphylococcus aureus [7]) was greater than 256 µg/mL, the MIC [1] was 50 µg/mL and the MIC (Staphylococcus aureus [8]) was greater than 256 µg/mL. The MIC [4] was 50 µg/mL, the MIC [9] was greater than 256 µg/mL and the MIC (Pseudomonas aeruginosa [10]) was greater than 256 µg/mL. The MIC (Klebsiella pneumoniae) was greater than 256 µg/mL, the MIC [11] was greater than 256 µg/mL and the MIC (Escherichia coli) was greater than 256 µg/mL.

`COc1ccc(NC(=S)Nc2cccc(F)c2)cc1` was tested, and the MIC (Proteus vulgaris) was greater than 256 µg/mL, the MIC [5] was greater than 256 µg/mL and the MIC (Pseudomonas aeruginosa [6]) was greater than 256 µg/mL. For the same compound, the MIC (Staphylococcus aureus [7]) was greater than 256 µg/mL, the MIC [1] was 100 µg/mL and the MIC (Staphylococcus aureus [8]) was greater than 256 µg/mL. It also gave an MIC [4] of 50 µg/mL, an MIC [9] greater than 256 µg/mL and an MIC (Pseudomonas aeruginosa [10]) greater than 256 µg/mL. For the same compound, the MIC (Klebsiella pneumoniae) was greater than 256 µg/mL, the MIC [11] was greater than 256 µg/mL and the MIC (Escherichia coli) was greater than 256 µg/mL.

`COc1ccc(NC(=S)Nc2cccc(Cl)c2)cc1` showed an MIC (Proteus vulgaris) greater than 256 µg/mL, an MIC [5] greater than 256 µg/mL and an MIC (Pseudomonas aeruginosa [6]) greater than 256 µg/mL. For the same compound, the MIC (Staphylococcus aureus [7]) was greater than 256 µg/mL, the MIC [1] was 100 µg/mL and the MIC (Staphylococcus aureus [8]) was greater than 256 µg/mL. The MIC [4] was 100 µg/mL, the MIC [9] was greater than 256 µg/mL and the MIC (Pseudomonas aeruginosa [10]) was greater than 256 µg/mL. The MIC (Klebsiella pneumoniae) was greater than 256 µg/mL, the MIC [11] was greater than 256 µg/mL and the MIC (Escherichia coli) was greater than 256 µg/mL.

`COc1ccc(Nc2nnnn2-c2cccc(F)c2)cc1` was tested, and the MIC (Proteus vulgaris) was greater than 256 µg/mL, the MIC [5] was greater than 256 µg/mL and the MIC (Pseudomonas aeruginosa [6]) was greater than 256 µg/mL. For the same compound, the MIC (Staphylococcus aureus [7]) was greater than 256 µg/mL, the Activity (HaCaT [12]) was “Non-Toxic” and the pIC50 (HaCaT [13]) was 3.99. For the same compound, the MIC [2] was 16 µg/mL, the Ratio [14] was 4 and the MIC (Mycobacterium kansasii) was 256 µg/mL. It also gave an MIC (Staphylococcus aureus [8]) greater than 256 µg/mL, an MIC [3] of 16 µg/mL and an MIC (Mycobacterium avium) of 128 µg/mL. For the same compound, the MIC [15] was 16 µg/mL, the MIC [9] was greater than 256 µg/mL and the MIC (Mycobacterium xenopi) was 128 µg/mL. For the same compound, the MIC [16] was 64 µg/mL, the MIC (Pseudomonas aeruginosa [10]) was greater than 256 µg/mL and the MIC (Klebsiella pneumoniae) was greater than 256 µg/mL. For the same compound, the Activity (V79 [17]) was “Non-Toxic”, the pIC50 (V79 [18]) was 3.91 and the MIC [11] was greater than 256 µg/mL. It also gave an MIC [19] of 256 µg/mL and an MIC (Escherichia coli) greater than 256 µg/mL.

In the case of `COc1ccc(NC(=S)Nc2ccc(Cl)cc2)cc1`, the MIC (Proteus vulgaris) was greater than 256 µg/mL, the MIC [5] was greater than 256 µg/mL and the MIC (Pseudomonas aeruginosa [6]) was greater than 256 µg/mL. It also gave an MIC (Staphylococcus aureus [7]) greater than 256 µg/mL, an MIC [1] of 50 µg/mL and an MIC (Staphylococcus aureus [8]) greater than 256 µg/mL. It also gave an MIC [4] of 50 µg/mL, an MIC [9] greater than 256 µg/mL and an MIC (Pseudomonas aeruginosa [10]) greater than 256 µg/mL. It also gave an MIC (Klebsiella pneumoniae) greater than 256 µg/mL, an MIC [11] greater than 256 µg/mL and an MIC (Escherichia coli) greater than 256 µg/mL.
